“Also recorded” adds a separate entry of the source. Like-named read-outs stand apart in the source and are kept apart here.
Assays:
[1] = molecular target: native GluN1/GluN3A receptors (Mus musculus, UniProt A2AIR5); type: cell-based; settings: 30 μM; 1 μM CGP-78608; 10 mM glycine puffs; mouse P8–15 slices
[2] = molecular target: α2β4 nicotinic receptors (Rattus norvegicus, UniProt P09483+P12390); assay: Selectivity test in Xenopus oocytes: α2β4 nicotinic receptors; type: cell-based; settings: 20 μM; 10 μM acetylcholine
[3] = molecular target: human GluN1/GluN3A receptors (Homo sapiens, UniProt Q8TCU5); type: cell-based
Method in brief: (§1)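 Xenopus oocyte two-electrode voltage clamp at −40 mV, 23°C. Human GluN1/GluN3A or rat GluN1–4a/GluN3B, with GluN1:GluN3 cRNA at 1:3. […] Concentration–response data normalized to responses without test compound, fitted by Hill equation for IC50, slope and residual minimum. Percent inhibition was 100×(1−Idrug/Icontrol) at fitted maximum. IC50 taken from mean log(IC50); 8–9 oocytes.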

[4] = test system: GluN1/GluN2 NMDA receptors; type: cell-based; settings: 30 μM; 0.5 mM NMDA puffs; mouse P8–15 slices
[5] = molecular target: rat GluN1–4a^FA,TL/GluN3B receptors (Rattus norvegicus, UniProt P35439+Q8VHN2, F484A/T518L); type: cell-based
[6] = molecular target: GluN1/GluN3A channels (Mus musculus, UniProt A2AIR5); assay: Nonstationary variance analysis of neuronal glycine-evoked current responses; type: cell-based; settings: 30 μM; VHOLD −60 mV; n = 5
Method in brief: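 Acute mouse hippocampal slices (P8–15), CA1 pyramidal cells, whole-cell at −60 mV, 32°C ACSF with gabazine, NBQX, DL-APV, strychnine and 1 μM CGP-78608. […] Compound at 30 μM or 0.15% DMSO bath-applied. Ten deactivation phases per condition at steady state, split into 50 segments, high-passed at 1 Hz. Variance–current fit gave unitary current; chord conductance assumed 0 mV reversal.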

[7] = molecular target: T1, P2X receptors (human P2X2) (Homo sapiens, UniProt Q9UBL9); assay: Selectivity test in Xenopus oocytes: purinergic receptors; type: cell-based; settings: 20 μM; 9 μM ATP
T1 sequence (Q9UBL9 1-471): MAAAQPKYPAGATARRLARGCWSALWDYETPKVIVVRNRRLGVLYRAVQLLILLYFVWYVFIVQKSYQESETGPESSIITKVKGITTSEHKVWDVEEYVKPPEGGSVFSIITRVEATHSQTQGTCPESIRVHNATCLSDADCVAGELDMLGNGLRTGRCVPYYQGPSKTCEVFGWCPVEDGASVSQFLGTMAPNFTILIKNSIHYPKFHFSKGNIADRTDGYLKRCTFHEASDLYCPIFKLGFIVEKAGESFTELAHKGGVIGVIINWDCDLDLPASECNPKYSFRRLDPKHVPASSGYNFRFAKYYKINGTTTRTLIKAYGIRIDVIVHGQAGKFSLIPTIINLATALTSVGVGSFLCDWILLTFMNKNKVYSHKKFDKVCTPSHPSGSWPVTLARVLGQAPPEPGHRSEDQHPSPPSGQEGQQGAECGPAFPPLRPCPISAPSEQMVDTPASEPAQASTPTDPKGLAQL

[8] = test system: GluK1–2 and GluK2/GluK5 kainate receptors; assay: Selectivity test in Xenopus oocytes: kainate receptors; type: cell-based, human; settings: 20 μM; 100 μM glutamate (GluK2/K5: 100 μM AMPA)
[9] = molecular target: human GluN1^FA,TL/GluN3A receptors (Homo sapiens, UniProt Q8TCU5); type: cell-based
[10] = molecular target: T2, glycine receptors (α1) (Rattus norvegicus, UniProt P07727); assay: Selectivity test in Xenopus oocytes: glycine receptors; type: cell-based; settings: 20 μM; 100 μM glycine
T2 sequence (P07727 29-457): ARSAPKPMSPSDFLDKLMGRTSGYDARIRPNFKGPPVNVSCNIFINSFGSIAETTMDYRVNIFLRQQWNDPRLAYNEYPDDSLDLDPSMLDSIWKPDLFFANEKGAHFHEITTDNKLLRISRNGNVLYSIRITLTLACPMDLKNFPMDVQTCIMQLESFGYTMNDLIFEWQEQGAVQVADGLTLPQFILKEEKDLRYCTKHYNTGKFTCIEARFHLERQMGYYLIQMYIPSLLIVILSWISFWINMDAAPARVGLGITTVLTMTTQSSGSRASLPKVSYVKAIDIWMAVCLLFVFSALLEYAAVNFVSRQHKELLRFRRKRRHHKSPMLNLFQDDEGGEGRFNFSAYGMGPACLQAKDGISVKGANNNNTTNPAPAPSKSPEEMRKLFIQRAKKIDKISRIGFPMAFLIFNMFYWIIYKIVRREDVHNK

[11] = molecular target: muscle nicotinic receptors (α1β1δγ) (Rattus norvegicus, UniProt P18916+P25108+P25109+P25110); assay: Selectivity test in Xenopus oocytes: muscle nicotinic receptors; type: cell-based; settings: 20 μM; 1 μM acetylcholine
Method in brief: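 Two-electrode voltage clamp on Xenopus oocytes 2–5 days after cRNA injection; muscle nAChR subunits were injected 1:1:1:1. Recorded at 23°C and −40 mV in HEPES/BaCl2 saline, pH 7.4. Test compound at 20 μM was co-applied with agonist. Response was given as percent of control, taking control as the mean of responses before and after compound exposure.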

[12] = test system: GABA receptors (GABAA α1β2γ2S, GABAC ρ1); assay: Selectivity test in Xenopus oocytes: GABA receptors; type: cell-based, rat; settings: 20 μM; 100 μM GABA
[13] = molecular target: rat GluN1/GluN3B receptors (rat GluN1–4a/GluN3B) (Rattus norvegicus, UniProt Q8VHN2); type: cell-based
Method in brief: as §1

[14] = test system: GluN1/GluN2 NMDA receptors (GluN1 co-expressed with GluN2A-D); assay: Selectivity test in Xenopus oocytes: GluN1/GluN2 NMDA receptors; type: cell-based
[15] = test system: GluA1–4 AMPA receptors; assay: Selectivity test in Xenopus oocytes: AMPA receptors; type: cell-based, rat, human; settings: 20 μM; 100 μM glutamate
[16] = molecular target: alpha7 nicotinic receptors (Rattus norvegicus, UniProt Q05941); assay: Selectivity test in Xenopus oocytes: alpha7 nicotinic receptors; type: cell-based; settings: 20 μM; 300 μM acetylcholine
[17] = test system: GluN1/GluN3 receptors; settings: ref Kvist et al., 2013a; cited from earlier work
[18] = test system: GluN3A; settings: read-out: EC50 of glycine at GluN3A; ref Grand et al., 2018; Kvist et al., 2013a; cited from earlier work
[19] = test system: GluN1; settings: read-out: EC50 of glycine at GluN1; ref Grand et al., 2018; Kvist et al., 2013a; cited from earlier work
[20] = test system: GluN1/GluN3 receptors; settings: ref Grand et al., 2018; cited from earlier work
[21] = 500 nM CGP-78608 plus 100 μM glycine

human GluN1/GluN3A receptors, sequence (Q8TCU5 24-1115, other chains not shown): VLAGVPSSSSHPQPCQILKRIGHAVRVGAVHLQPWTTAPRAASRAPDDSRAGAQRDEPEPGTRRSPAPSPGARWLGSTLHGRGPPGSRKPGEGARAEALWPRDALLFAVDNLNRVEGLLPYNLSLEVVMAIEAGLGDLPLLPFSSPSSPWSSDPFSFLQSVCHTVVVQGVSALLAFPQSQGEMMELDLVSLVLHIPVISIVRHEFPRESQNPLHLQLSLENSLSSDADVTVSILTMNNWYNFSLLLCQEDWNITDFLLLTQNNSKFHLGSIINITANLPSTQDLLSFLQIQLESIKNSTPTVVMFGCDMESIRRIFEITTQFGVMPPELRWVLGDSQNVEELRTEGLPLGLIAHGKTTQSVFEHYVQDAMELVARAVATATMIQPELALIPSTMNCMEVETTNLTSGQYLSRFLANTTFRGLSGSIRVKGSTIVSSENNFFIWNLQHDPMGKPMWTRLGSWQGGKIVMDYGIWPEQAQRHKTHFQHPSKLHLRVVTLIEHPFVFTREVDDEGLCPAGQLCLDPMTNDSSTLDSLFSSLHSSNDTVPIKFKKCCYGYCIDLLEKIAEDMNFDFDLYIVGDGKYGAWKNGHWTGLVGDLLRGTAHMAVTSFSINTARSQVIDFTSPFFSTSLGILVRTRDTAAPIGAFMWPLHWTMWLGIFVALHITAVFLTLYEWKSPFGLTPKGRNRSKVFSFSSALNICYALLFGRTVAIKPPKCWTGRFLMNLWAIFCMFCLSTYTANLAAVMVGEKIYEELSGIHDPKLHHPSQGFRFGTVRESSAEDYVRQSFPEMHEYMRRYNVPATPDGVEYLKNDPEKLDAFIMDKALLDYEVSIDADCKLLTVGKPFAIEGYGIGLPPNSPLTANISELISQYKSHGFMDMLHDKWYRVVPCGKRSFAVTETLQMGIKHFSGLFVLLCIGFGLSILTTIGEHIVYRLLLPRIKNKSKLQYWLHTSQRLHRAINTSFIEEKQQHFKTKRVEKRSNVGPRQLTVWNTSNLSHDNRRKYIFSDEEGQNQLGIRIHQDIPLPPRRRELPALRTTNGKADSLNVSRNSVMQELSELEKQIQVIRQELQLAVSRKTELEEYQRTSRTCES
human GluN1^FA,TL/GluN3A receptors, sequence (Q8TCU5 24-1115, other chains not shown): as above
rat GluN1/GluN3B receptors (rat GluN1–4a/GluN3B), sequence (Q8VHN2 25-1002, other chains not shown): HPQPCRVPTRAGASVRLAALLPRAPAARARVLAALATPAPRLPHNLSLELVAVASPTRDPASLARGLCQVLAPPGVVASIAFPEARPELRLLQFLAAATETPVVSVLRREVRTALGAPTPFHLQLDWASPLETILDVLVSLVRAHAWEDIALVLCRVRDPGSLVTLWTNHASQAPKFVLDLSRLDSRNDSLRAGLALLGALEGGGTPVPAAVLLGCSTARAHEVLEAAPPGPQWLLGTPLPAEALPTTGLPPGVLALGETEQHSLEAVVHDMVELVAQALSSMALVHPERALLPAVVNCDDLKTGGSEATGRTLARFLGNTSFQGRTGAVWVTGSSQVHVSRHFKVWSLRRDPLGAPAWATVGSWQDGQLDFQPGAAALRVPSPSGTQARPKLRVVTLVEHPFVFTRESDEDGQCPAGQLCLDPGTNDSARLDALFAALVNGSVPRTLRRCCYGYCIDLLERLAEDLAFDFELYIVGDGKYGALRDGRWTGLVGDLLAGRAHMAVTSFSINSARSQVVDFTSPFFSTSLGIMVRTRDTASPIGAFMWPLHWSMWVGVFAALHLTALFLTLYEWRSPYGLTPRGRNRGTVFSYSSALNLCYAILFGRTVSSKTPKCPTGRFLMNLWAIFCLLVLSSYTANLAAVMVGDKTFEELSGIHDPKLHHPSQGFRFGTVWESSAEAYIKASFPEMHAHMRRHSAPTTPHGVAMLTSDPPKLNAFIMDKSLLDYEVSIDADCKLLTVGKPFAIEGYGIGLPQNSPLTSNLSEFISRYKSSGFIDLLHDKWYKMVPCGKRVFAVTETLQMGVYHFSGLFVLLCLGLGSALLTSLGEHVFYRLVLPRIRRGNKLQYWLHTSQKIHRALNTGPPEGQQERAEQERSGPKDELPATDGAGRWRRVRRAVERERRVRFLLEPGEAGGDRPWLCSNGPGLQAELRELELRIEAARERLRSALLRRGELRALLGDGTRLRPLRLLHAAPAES
rat GluN1–4a^FA,TL/GluN3B receptors, sequence (Q8VHN2 25-1002, other chains not shown): as above
native GluN1/GluN3A receptors, sequence (A2AIR5 27-1135, other chains not shown): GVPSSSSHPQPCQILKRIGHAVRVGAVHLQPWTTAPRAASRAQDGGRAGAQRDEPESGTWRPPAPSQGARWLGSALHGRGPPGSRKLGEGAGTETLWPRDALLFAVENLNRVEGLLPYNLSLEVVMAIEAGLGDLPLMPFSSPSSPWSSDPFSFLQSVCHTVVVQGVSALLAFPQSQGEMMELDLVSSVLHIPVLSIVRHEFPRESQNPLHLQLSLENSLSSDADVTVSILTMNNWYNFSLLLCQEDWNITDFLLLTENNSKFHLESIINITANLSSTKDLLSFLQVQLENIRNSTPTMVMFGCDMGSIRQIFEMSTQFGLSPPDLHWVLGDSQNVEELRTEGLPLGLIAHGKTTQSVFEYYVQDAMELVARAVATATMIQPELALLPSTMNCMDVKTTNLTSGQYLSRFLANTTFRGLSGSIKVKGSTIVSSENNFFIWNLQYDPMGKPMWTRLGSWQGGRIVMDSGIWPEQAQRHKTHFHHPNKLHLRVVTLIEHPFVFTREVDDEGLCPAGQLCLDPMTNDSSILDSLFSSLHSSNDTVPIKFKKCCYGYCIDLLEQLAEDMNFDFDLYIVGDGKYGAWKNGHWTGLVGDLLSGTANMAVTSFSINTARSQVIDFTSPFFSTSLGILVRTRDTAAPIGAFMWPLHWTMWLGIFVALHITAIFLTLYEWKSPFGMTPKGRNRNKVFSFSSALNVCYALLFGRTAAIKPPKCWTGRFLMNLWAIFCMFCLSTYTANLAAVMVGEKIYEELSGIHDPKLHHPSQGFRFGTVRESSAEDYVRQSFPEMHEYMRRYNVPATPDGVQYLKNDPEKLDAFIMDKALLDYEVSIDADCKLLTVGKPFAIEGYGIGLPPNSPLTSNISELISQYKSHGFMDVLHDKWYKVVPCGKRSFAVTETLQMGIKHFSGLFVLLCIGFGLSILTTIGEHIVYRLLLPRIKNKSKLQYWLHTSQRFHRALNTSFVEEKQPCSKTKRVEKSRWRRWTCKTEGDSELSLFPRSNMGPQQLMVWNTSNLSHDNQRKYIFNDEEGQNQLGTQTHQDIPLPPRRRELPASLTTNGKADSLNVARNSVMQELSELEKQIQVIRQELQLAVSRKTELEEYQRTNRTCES
alpha7 nicotinic receptors, sequence (Q05941 23-502): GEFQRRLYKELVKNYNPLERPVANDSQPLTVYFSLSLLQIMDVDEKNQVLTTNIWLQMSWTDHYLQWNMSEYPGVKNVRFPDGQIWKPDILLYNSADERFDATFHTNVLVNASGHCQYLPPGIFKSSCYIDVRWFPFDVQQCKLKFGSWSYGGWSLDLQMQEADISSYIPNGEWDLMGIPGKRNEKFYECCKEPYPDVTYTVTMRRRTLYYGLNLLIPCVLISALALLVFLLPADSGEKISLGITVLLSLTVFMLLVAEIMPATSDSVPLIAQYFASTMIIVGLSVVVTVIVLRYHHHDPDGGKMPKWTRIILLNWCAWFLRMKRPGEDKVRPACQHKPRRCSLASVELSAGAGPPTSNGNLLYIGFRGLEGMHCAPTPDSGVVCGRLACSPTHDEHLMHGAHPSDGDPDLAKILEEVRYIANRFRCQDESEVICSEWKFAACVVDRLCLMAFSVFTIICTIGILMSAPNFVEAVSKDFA
α2β4 nicotinic receptors, sequence (P09483 31-630): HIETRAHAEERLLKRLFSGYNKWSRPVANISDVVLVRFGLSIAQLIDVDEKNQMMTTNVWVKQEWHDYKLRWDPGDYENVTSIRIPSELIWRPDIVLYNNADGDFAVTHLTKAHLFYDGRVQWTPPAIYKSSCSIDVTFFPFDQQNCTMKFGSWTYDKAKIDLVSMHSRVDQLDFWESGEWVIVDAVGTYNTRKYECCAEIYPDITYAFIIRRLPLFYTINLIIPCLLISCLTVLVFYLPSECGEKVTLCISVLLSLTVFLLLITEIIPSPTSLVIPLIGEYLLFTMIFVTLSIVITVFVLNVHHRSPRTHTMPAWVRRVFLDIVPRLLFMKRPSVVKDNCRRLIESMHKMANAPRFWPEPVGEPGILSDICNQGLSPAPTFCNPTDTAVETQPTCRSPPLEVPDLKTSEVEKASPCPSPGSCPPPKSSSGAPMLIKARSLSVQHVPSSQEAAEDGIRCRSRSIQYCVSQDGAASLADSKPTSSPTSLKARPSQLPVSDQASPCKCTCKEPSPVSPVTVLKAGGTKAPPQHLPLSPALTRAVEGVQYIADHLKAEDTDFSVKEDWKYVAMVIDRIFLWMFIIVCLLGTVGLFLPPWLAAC
α2β4 nicotinic receptors, sequence (P12390 25-500): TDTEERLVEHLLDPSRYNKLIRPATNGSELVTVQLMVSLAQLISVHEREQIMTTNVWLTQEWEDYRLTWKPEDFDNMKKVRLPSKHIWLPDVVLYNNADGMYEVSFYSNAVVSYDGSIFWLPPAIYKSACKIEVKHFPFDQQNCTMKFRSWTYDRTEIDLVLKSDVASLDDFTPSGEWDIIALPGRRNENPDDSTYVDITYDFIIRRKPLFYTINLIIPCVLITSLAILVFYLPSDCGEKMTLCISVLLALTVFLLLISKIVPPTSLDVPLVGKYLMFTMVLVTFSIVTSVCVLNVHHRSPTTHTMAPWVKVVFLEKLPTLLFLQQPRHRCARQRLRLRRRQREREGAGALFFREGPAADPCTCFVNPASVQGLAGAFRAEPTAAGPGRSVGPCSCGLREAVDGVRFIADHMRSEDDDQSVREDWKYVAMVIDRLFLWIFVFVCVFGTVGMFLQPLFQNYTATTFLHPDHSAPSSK
GluN1/GluN3A channels, sequence (A2AIR5 27-1135, other chains not shown): as the sequence (A2AIR5 27-1135, other chains not shown) above

COc1ccc(OCC(c2ccc(OC)cc2)N2Cc3ccccc3C2=O)cc1 (stereo not shown) [EU1180–438, 2-(2-(4-methoxyphenoxy)-1-(4-methoxyphenyl)ethyl)isoindolin-1-one]
effect on glycine-activated responses of native GluN1/GluN3A receptors [1]: inhibited significantly; also recorded: strong inhibition
activity at α2β4 nicotinic receptors [2]: modestly inhibited
Slope (Hill slope, Fig. 1D) [3, 21]: 1.5
minimum (residual current at saturating concentration, Fig. 1D) [3, 21]: 15%
% Inhibition (fitted maximum at saturating test compound) ([3]; pH 7.4, 0.5 μM CGP-78608): 85%
effect on NMDA-activated responses mediated by GluN1/GluN2 NMDA receptors [4]: does not affect current responses; also recorded: not modulated
IC50 [5]: 5.2 µM
% inhibition at saturating concentrations determined from the fitted curve ([5]; data not shown): 82%
average chord conductance of GluN1/GluN3A channels in the presence of compound [6]: 6.3 ± 0.90 pS
activity at P2X receptors [7]: inactive
activity at kainate receptors [8]: virtually no activity
response in the presence of compound, % of control ([9]; 10 μM EU1180–438, 1 mM glycine): 29 ± 4.2 % of control
dependence of inhibition on glycine concentration ([9]; 10 μM EU1180–438, 1 mM vs 3 mM glycine): not altered by increasing glycine concentration
response in the presence of compound, % of control ([9]; 10 μM EU1180–438, 3 mM glycine): 29 ± 4.2 % of control
IC50 ([9]; IC50, pH 6.8): 4.2 µM
IC50 ([9]; IC50, pH 7.4, 1 mM glycine, holding potential −40 mV, mean of individual fits): 3.5 µM
% Inhibition (fitted maximum at saturating test compound) ([9]; pH 6.8): 72%
% Inhibition (fitted maximum at saturating test compound) ([9]; pH 7.4, 1 mM glycine, −40 mV): 82%
Slope (Hill slope, Fig. 1C) ([9]; responses activated by 1000 μM glycine): 1.3
activity at glycine receptors [10]: virtually no activity
activity at muscle nicotinic receptors [11]: modestly inhibited
activity at GABA receptors [12]: virtually no activity
Slope (Hill slope, Fig. 1D) [13, 21]: 1.5
minimum (residual current at saturating concentration, Fig. 1D) [13, 21]: 7%
% Inhibition (fitted maximum at saturating test compound) ([13]; pH 7.4, 0.5 μM CGP-78608): 93%
activity at GluN1/GluN2 NMDA receptors ([14]; 20 μM, 100 μM glutamate/100 μM glycine): virtually no activity
activity at recombinant GluN1/GluN2 NMDA receptors (library screen) ([14]; screen): no detectable activity
activity at AMPA receptors [15]: virtually no activity
activity at alpha7 nicotinic receptors [16]: virtually no activity

O=C(O)c1cc(C(=O)c2ccc(Cl)cc2Cl)c[nH]1 [TK30]
preference for GluN1/GluN3 over GluN1/GluN2 receptors [17]: 5- to 10 fold

O=c1[nH]c2nonc2nc1O [TK80]
preference for GluN1/GluN3 over GluN1/GluN2 receptors [17]: 5- to 10 fold

NCC(=O)O [glycine]
EC50 [18]: 10 to 60 µM

C[C@@H](NCc1cc(Br)cc2[nH]c(=O)c(=O)[nH]c12)P(=O)(O)O.Cl [CGP-78608, [(1 S)-1-[[(7-bromo-1,2,3,4-tetrahydro-2,3-dioxo-5-quinoxalinyl)methyl]amino]ethyl]phosph onic acid hydrochloride]
effect on activation of GluN1/GluN3 receptors [20]: can dramatically enhance activation of GluN1/GluN3 receptors

— article PMC7530031 (Neuropharmacology, 2020)
